ChEMBL document CHEMBL4619733, “Design and optimization of a series of 4-(3-azabicyclo[3.1.0]hexan-3-yl)pyrimidin-2-amines: Dual inhibitors of TYK2 and JAK1” (Bioorg Med Chem, 2020)
Values after ≈ are worked out from the molar mass of the structure shown.

Key:
[1] = Lipophilicity, log D of compound at pH 7.4; format: physicochemical; conditions: buffer
[2] = Apparent permeability in dog MDCK2 cells at pH 7.4; format: ADME, cell-based, Canis lupus familiaris, MDCK-II; conditions: MDCK
Procedure, shortened: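 Passive permeability across MDCK-II cells; mean apparent permeability reported.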

[3] = Aqueous solubility of compound in pH 2 buffer; format: physicochemical
Procedure, shortened: (§1)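 Solubility measured on crystalline material at pH 6.5 and pH 2.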

[4] = AUC infinity in Sprague-Dawley rat at 3 mg/kg, po; format: ADME, organism-based; parameters: dose 3 mg/kg, route oral, time infinity; conditions: in vivo
Procedure, shortened: (§2)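 Sprague-Dawley rats dosed orally at 3 mg/kg, with intravenous reference at 1 mg/kg.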

[5] = Volume of distribution in Sprague-Dawley rat at 1 mg/kg, iv; format: ADME, organism-based; conditions: in vivo
[6] = Intrinsic clearance in human liver microsome; format: ADME; conditions: liver microsomes, read-out: CLH
[7] = Aqueous solubility of compound in pH 6.5 buffer; format: physicochemical; procedure, shortened: as §1
[8] = Half life in Sprague-Dawley rat at 1 mg/kg, iv; format: ADME, organism-based; conditions: in vivo
[9] = Oral bioavailability in Sprague-Dawley rat at 3 mg/kg; format: ADME, organism-based; conditions: in vivo; procedure, shortened: as §2
[10] = Clearance in Sprague-Dawley rat plasma at 1 mg/kg, iv; format: ADME, organism-based
[11] = Cmax in Sprague-Dawley rat at 3 mg/kg, po; format: ADME, organism-based; parameters: dose 3 mg/kg, route oral; conditions: in vivo; procedure, shortened: as §2
[12] = Intrinsic clearance in human hepatocytes per million cells; format: ADME, cell-based, Hepatocyte; conditions: read-out: CLH

Compound | logD [1] | further results
C[C@@H]1[C@@H]2CN(c3nc(Nc4cnn(C)c4)ncc3F)C[C@]12NC(=O)[C@@H]1C[C@H]1C#N | 2.35 | Papp [2]: 12.9 ×10⁻⁶ cm/s
C[C@@H]1[C@@H]2CN(c3nc(Nc4cnn(C)c4)ncc3F)C[C@]12NC(=O)[C@H]1CC1(F)F | 2.92 | –
C[C@@H]1[C@@H]2CN(c3nc(Nc4cnn(C)c4)ncc3F)C[C@]12NC(=O)[C@@H]1CC1(F)F | 2.65 | solubility [3]: > 15000 µg/mL; AUC(0-inf) [4]: 2030 ng·h/mL; Vd [5]: 1.2 L/kg; microsomal CLint [6]: < 8 µL/min/mg; solubility [7]: 140 µg/mL (≈ 344 µM); half-life [8]: 1.4 h; bioavailability [9]: 54%; clearance [10]: 13 mL/min/kg; Cmax [11]: 614 ng/mL; hepatocyte CLint [12]: 3.45 µL/min/1e6 cells; Papp [2]: 17 ×10⁻⁶ cm/s
CCNC(=O)c1ccc(Nc2nccc(N3CC4CCC(C3)N4C(=O)C3CC3)n2)cc1 | 1.8 | –
O=C(C1CC1)N1C2CCC1CN(c1nc(Nc3cnn(CCO)c3)ncc1F)C2 | 1.8 | –
CCNC(=O)c1ccc(Nc2nccc(N3CC4CC(C3)N4C(=O)C3CC3)n2)cc1 | 1.7 | –
C[C@@H]1[C@@H]2CN(c3nc(Nc4cnn(CCO)c4)ncc3F)C[C@]12NC(=O)C1CC1 | 2.1 | –

Continued, in another order:

logD [1] | Compound | further results
1.75 | O=C(N[C@]12C[C@H]1CN(c1nc(Nc3cnn(CCO)c3)ncc1F)C2)C1CC1 | –
1.75 | C[C@@H]1[C@@H]2CN(c3nc(Nc4cnn(CCO)c4)ncc3F)C[C@]12NC(=O)[C@H]1C[C@@H]1C#N | Papp [2]: 1.2 ×10⁻⁶ cm/s
1.43 | N#C[C@H]1C[C@@H]1C(=O)N[C@@]12C[C@@H]1CN(c1nc(Nc3cnn(CCO)c3)ncc1F)C2 | –
1.74 | O=C(N[C@@]12C[C@@H]1CN(c1nc(Nc3cnn(CCO)c3)ncc1F)C2)C1CC1 | –
1.4 | N#C[C@@H]1C[C@H]1C(=O)N[C@@]12C[C@@H]1CN(c1nc(Nc3cnn(CCO)c3)ncc1F)C2 | –
1.71 | C[C@@H]1[C@@H]2CN(c3nc(Nc4cnn(CCO)c4)ncc3F)C[C@]12NC(=O)[C@@H]1C[C@H]1C#N | –
2.32 | C[C@@H]1[C@@H]2CN(c3nc(Nc4cnn(C)c4)ncc3F)C[C@]12NC(=O)[C@H]1C[C@@H]1C#N | Papp [2]: 13.8 ×10⁻⁶ cm/s
